Experimental data published in ChEMBL document CHEMBL3272266, “Dibenzotropone- and dibenzosuberonecarboxylic acids with bronchodilator activity” (J Med Chem, 1979).
Calls of active or inactive are those of the source. The rule behind the calls is not given here.

Columns and labels:
Cavia porcellus [1] = experiment: Bronchodilator activity in guinea pig assessed as protection against histamine aerosol-induced bronchoconstriction at 100 mg/kg, ip treated for 15 mins prior to histamine aerosol-challenge measured after 5 mins relative to control; type: functional; details: route intraperitoneal
Procedure, shortened: (§1)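 Guinea pigs in groups of eight; a control group of eight is first confirmed to collapse. Compound given ip 15 min or orally 30 min before exposure to 0.04% aqueous histamine aerosol for 5 min. Percent protection = 100 × animals not collapsing during the 5-min exposure / total animals. Significance by chi-square with Yates correction against 66 control animals.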

Cavia porcellus [2] = experiment: Bronchodilator activity in trachea and jugular vein cannulated guinea pig assessed as inhibition of histamine-induced response at 25 mg/kg, iv after 5 mins relative to control; type: functional
Procedure, shortened: (§2)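 Cannulated guinea pigs given histamine phosphate 10 µg/kg iv in buffered saline. Test agent given 5 min later as the sodium salt in water via jugular cannula, one dose per animal, then histamine repeated 5 min after dosing. Percent inhibition = maximum pulmonary resistance after the agent versus before it.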

[3] = Bronchodilator activity in guinea pig trachea assessed as relaxation of tracheal smooth muscle at 0.05 to 0.5 ug/ml after 15 mins relative to aminophylline; type: functional, Cavia porcellus
Procedure, shortened: (§3)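 Guinea pig trachea cut into rings tied as a chain, in Krebs-Henseleit at 37 °C aerated with 5% CO2/95% O2, resting load 0.2–0.5 g, tone recorded isometrically after stabilization. Sodium salts in water, up to 5 µg/mL, 15-min exposure. Potency estimated against aminophylline by a three- or four-point assay from concentration–relaxation plots, one preparation per agent.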

Cavia porcellus [4] = experiment: Bronchodilator activity in trachea and jugular vein cannulated guinea pig assessed as inhibition of histamine-induced response at 12.5 mg/kg, iv after 5 mins relative to control; type: functional; procedure, shortened: as §2
Cavia porcellus [5] = experiment: Bronchodilator activity in guinea pig assessed as protection against histamine aerosol-induced bronchoconstriction at 50 mg/kg, ip treated for 15 mins prior to histamine aerosol-challenge measured after 5 mins relative to control; type: functional; details: route intraperitoneal
Cavia porcellus [6] = experiment: Bronchodilator activity in guinea pig assessed as protection against histamine aerosol-induced bronchoconstriction at 75 mg/kg, ip treated for 15 mins prior to histamine aerosol-challenge measured after 5 mins relative to control; type: functional; details: route intraperitoneal
[7] = (§4) Bronchodilator activity in guinea pig trachea assessed as relaxation of tracheal smooth muscle at 0.5 to 5 ug/ml after 15 mins relative to aminophylline; type: functional, Cavia porcellus; procedure, shortened: as §3
[8] = Bronchodilator activity in guinea pig trachea assessed as relaxation of tracheal smooth muscle at 0.125 to 0.5 ug/ml after 15 mins relative to aminophylline; type: functional, Cavia porcellus; procedure, shortened: as §3
Cavia porcellus [9] = experiment: Toxicity in trachea and jugular vein cannulated histamine-induced guinea pig assessed as severe airway constriction at 25 mg/kg, iv; type: organism-based; set-up: dose 25 mg/kg, route intravenous; details: in vivo
Procedure, shortened: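 Guinea pigs cannulated in the jugular vein dosed iv with the sodium salt in water. Animals showing severe airway constriction after dosing were recorded and received no histamine challenge.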

Cavia porcellus [10] = experiment: Bronchodilator activity in guinea pig assessed as protection against histamine aerosol-induced bronchoconstriction at 90 mg/kg, po treated for 30 mins prior to histamine aerosol-challenge measured after 5 mins; type: functional, organism-based; set-up: dose 90 mg/kg; procedure, shortened: as §1
Cavia porcellus [11] = experiment: Bronchodilator activity in trachea and jugular vein cannulated guinea pig assessed as inhibition of histamine-induced response at 6.25 mg/kg, iv after 5 mins relative to control; type: functional; procedure, shortened: as §2
Cavia porcellus [12] = experiment: Bronchodilator activity in guinea pig assessed as protection against histamine aerosol-induced bronchoconstriction at 90 mg/kg, ip treated for 15 mins prior to histamine aerosol-challenge measured after 5 mins relative to control; type: functional; details: route intraperitoneal; procedure, shortened: as §1
Cavia porcellus [13] = experiment: Bronchodilator activity in guinea pig assessed as protection against histamine aerosol-induced bronchoconstriction at 200 mg/kg, po treated for 30 mins prior to histamine aerosol-challenge measured after 5 mins; type: functional, organism-based; set-up: dose 200 mg/kg; procedure, shortened: as §1
Cavia porcellus [14] = experiment: Bronchodilator activity in trachea and jugular vein cannulated guinea pig assessed as inhibition of histamine-induced response at 3.175 mg/kg, iv after 5 mins relative to control; type: functional; procedure, shortened: as §2
[15] = Bronchodilator activity in guinea pig trachea assessed as relaxation of tracheal smooth muscle at 0.005 to 5 ug/ml after 15 mins relative to aminophylline; type: functional, Cavia porcellus; procedure, shortened: as §3
Cavia porcellus [16] = species on record: Cavia porcellus; experiment: as §4; type: functional; procedure, shortened: as §3

Row | Structure (SMILES) | Activity (Cavia porcellus [1]) [%] | other results
1 | CC(C)c1ccc2c(c1)C(=O)c1ccc(C(=O)O)cc1CC2 | 62.5 | –
2 | O=C(O)c1ccc2c(c1)C(=O)c1cc(O)ccc1CC2 | 12.5 | –
3 | COc1ccc2c(c1)CCc1cc(C(=O)O)ccc1C2=O [listing 1 of 2 here] | – | inhibition in vivo at 25 mg/kg (Cavia porcellus [2]): 20%
4 | CC(=O)c1ccc2ccc3ccc(C(=O)O)cc3c(=O)c2c1 | 37.5 | –
5 | Cc1ccc2c(c1)CCc1cc(C(=O)O)ccc1C2=O | 12.5 | –
6 | O=C(O)c1ccc2ccc3ccccc3c(=O)c2c1 | 62.5 | –
7 | N#Cc1ccc2c(c1)C(=O)c1cc(C(=O)[O-])ccc1CC2.[Na+] | – | fold change (FC) [3]: 5
8 | O=C(O)c1ccc2c(=O)c3ccccc3ccc2c1 | 0 | –
9 | O=C(O)c1ccc2c(c1)CCc1ccccc1C2=O [listing 1 of 3 here] | – | inhibition in vivo at 12.5 mg/kg (Cavia porcellus [4]): 0%; inhibition in vivo at 25 mg/kg (Cavia porcellus [2]): 11%
10 | O=C(O)c1ccc2ccc3ccc(Cl)cc3c(=O)c2c1 | 0 | –
11 | Cn1c(=O)c2[nH]cnc2n(C)c1=O.Cn1c(=O)c2[nH]cnc2n(C)c1=O.NCCN [AMINOPHYLLINE] | 75 | Activity (Cavia porcellus [5]): 25%; Activity (Cavia porcellus [6]): 50%
12 | CC(=O)c1ccc2c(c1)C(=O)c1cc(C(=O)O)ccc1CC2 | 62.5 | –
13 | O=C([O-])c1ccc2c(c1)CCc1ccc(Br)cc1C2=O.[Na+] | – | fold change (FC) [7]: 7
14 | O=C(O)c1ccc2c(c1)CCc1cc(Br)ccc1C2=O | 25 | –
15 | CC(C)Oc1ccc2c(c1)C(=O)c1cc(C(=O)O)ccc1CC2 | – | Activity (Cavia porcellus [5]): 0%
16 | O=C(O)c1cc2ccccc2c(=O)c2ccccc12 | 0 | –
17 | Cc1cccc2c1CCc1cc(C(=O)O)ccc1C2=O [listing 1 of 2 here] | 87.5 | –
18 | O=C([O-])c1ccc2c(c1)C(=O)c1cc(Br)ccc1CC2.[Na+] | – | fold change (FC) [8]: 10; inhibition in vivo at 12.5 mg/kg (Cavia porcellus [4]): 0%; inhibition in vivo at 25 mg/kg (Cavia porcellus [2]): 61%
19 | O=C(O)c1ccc2ccc3ccc(Br)cc3c(=O)c2c1 | 12.5 | –
20 | O=C(O)c1cccc2c1CCc1ccccc1C2=O | 0 | –
21 | N#Cc1ccc2c(c1)C(=O)c1cc(C(=O)O)ccc1CC2 | 0 | –
22 | O=C(O)c1ccc2c(c1)C(=O)c1ccccc1CC2 | 0 | –

Row | Structure (SMILES) | Activity (Cavia porcellus [1]) [%] | other results
23 | COc1ccc2c(c1)CCc1cc(C(=O)O)ccc1C2=O [listing 2 of 2 here] | 37.5 | –
24 | Cc1ccc2c(c1)CCc1cc(C(=O)[O-])ccc1C2=O.[Na+] | – | inhibition in vivo at 12.5 mg/kg (Cavia porcellus [4]): 0%; Activity (Cavia porcellus [9]): Toxic
25 | O=C(O)c1ccc2c(c1)CCc1c(Cl)cccc1C2=O [listing 1 of 2 here] | 75 | –
26 | O=C(O)c1ccc2c(=O)c3cccc(Br)c3ccc2c1 | 25 | –
27 | CC(C)c1cccc2c1CCc1cc(C(=O)O)ccc1C2=O | 25 | Activity (Cavia porcellus [10]): inactive
28 | O=C(O)c1ccc2c(=O)c3cc(Cl)cc(Cl)c3ccc2c1 | 0 | –
29 | N#Cc1ccc2c(c1)CCc1ccc(C(=O)O)cc1C2=O | 12.5 | –
30 | O=C(O)c1ccc2c(c1)C(=O)c1cc(Br)ccc1CC2 | 62.5 | –
31 | O=C(O)c1ccc2c(c1)CCc1c(Cl)cc(Cl)cc1C2=O | 50 | –
32 | COc1ccc2c(c1)C(=O)c1cc(C(=O)O)ccc1CC2 | 50 | –
33 | O=C(O)c1ccc2ccc3ccc(C(=O)O)cc3c(=O)c2c1 | 25 | –
34 | O=C(O)c1ccc2c(c1)CCc1ccc(Cl)cc1C2=O | 0 | –
35 | O=C(O)c1ccc2c(c1)CCc1c(Br)cccc1C2=O [listing 1 of 2 here] | – | inhibition in vivo at 12.5 mg/kg (Cavia porcellus [4]): 46%; inhibition in vivo at 25 mg/kg (Cavia porcellus [2]): 77%; inhibition in vivo at 6.25 mg/kg (Cavia porcellus [11]): 0%
36 | O=C(O)c1ccc2c(c1)CCc1c(Br)cccc1C2=O [listing 2 of 2 here] | – | Activity (Cavia porcellus [12]): 75%
37 | O=C(O)c1ccc2c(c1)C(=O)c1cccc(Br)c1CC2 | 0 | –
38 | O=C(O)c1ccc2c(c1)C(=O)c1cc(Cl)ccc1CC2 | 25 | –
39 | COc1ccc2c(c1)C(=O)c1ccc(C(=O)O)cc1CC2 [listing 1 of 2 here] | – | inhibition in vivo at 12.5 mg/kg (Cavia porcellus [4]): 13%; inhibition in vivo at 25 mg/kg (Cavia porcellus [2]): 68%
40 | COc1ccc2c(c1)C(=O)c1ccc(C(=O)O)cc1CC2 [listing 2 of 2 here] | 50 | –
41 | O=C(O)c1ccc2c(=O)c3cccc(F)c3ccc2c1 [listing 1 of 2 here] | 25 | –
42 | O=C(O)c1ccc2c(c1)CCc1c(Cl)cccc1C2=O [listing 2 of 2 here] | – | Activity (Cavia porcellus [13]): inactive
43 | O=C(O)c1ccc2c(c1)C(=O)c1ccc(Br)cc1CC2 | 0 | –
44 | O=C([O-])c1ccc2c(c1)C(=O)c1ccccc1CC2.[Na+] | – | fold change (FC) [3]: 7

Row | Structure (SMILES) | Activity (Cavia porcellus [1]) [%] | other results
45 | Cc1cccc2c1CCc1cc(C(=O)O)ccc1C2=O [listing 2 of 2 here] | – | inhibition in vivo at 12.5 mg/kg (Cavia porcellus [4]): 0%; inhibition in vivo at 25 mg/kg (Cavia porcellus [2]): 0%; inhibition in vivo at 6.25 mg/kg (Cavia porcellus [11]): 0%; inhibition in vivo at 3.175 mg/kg (Cavia porcellus [14]): 0%
46 | CC(C)Oc1ccc2c(c1)C(=O)c1cc(C(=O)[O-])ccc1CC2.[Na+] | – | fold change (FC) [3]: 0.5
47 | CC(C)c1ccc2c(c1)C(=O)c1cc(C(=O)O)ccc1CC2 | 25 | –
48 | CC(C)Oc1ccc2c(c1)C(=O)c1ccc(C(=O)O)cc1CC2 | 50 | –
49 | O=C([O-])c1ccc2c(c1)CCc1c(Cl)cc(Cl)cc1C2=O.[Na+] | – | inhibition in vivo at 12.5 mg/kg (Cavia porcellus [4]): 53%; Activity (Cavia porcellus [9]): Toxic
50 | Cc1ccc2c(c1)C(=O)c1ccc(C(=O)O)cc1CC2 | 62.5 | –
51 | CC(C)c1ccc2c(c1)C(=O)c1ccc(C(=O)[O-])cc1CC2.[Na+] | – | fold change (FC) [8]: 10
52 | CC(=O)c1ccc2c(c1)C(=O)c1cc(C(=O)[O-])ccc1CC2.[Na+] | – | fold change (FC) [3]: <1
53 | CC(=O)c1ccc2c(c1)C(=O)c1ccc(C(=O)O)cc1CC2 | 25 | –
54 | O=C(O)c1ccc2c(c1)CCc1ccccc1C2=O [listing 2 of 3 here] | 62.5 | –
55 | CC(C)c1ccc2c(c1)C(=O)c1cc(C(=O)[O-])ccc1CC2.[Na+] | – | fold change (FC) [7]: 5
56 | O=C(O)c1cccc2c(=O)c3ccccc3ccc12 | 12.5 | –
57 | O=C(O)c1ccc2c(c1)CCc1ccc(Br)cc1C2=O | 50 | –
58 | O=C(O)c1ccc2c(=O)c3cccc(F)c3ccc2c1 [listing 2 of 2 here] | – | inhibition in vivo at 12.5 mg/kg (Cavia porcellus [4]): 22%; inhibition in vivo at 25 mg/kg (Cavia porcellus [2]): 43%
59 | O=C(O)c1ccc2c(c1)CCc1c(F)cccc1C2=O | 75 | –
60 | O=C([O-])c1ccc2c(c1)CCc1ccc(Cl)cc1C2=O.[Na+] | – | inhibition in vivo at 12.5 mg/kg (Cavia porcellus [4]): 24%; inhibition in vivo at 6.25 mg/kg (Cavia porcellus [11]): 0%; Activity (Cavia porcellus [9]): Toxic
61 | O=C([O-])c1ccc2c(c1)C(=O)c1cc(Cl)ccc1CC2.[Na+] | – | fold change (FC) [15]: 25
62 | O=C([O-])c1ccc2c(c1)CCc1c(Cl)cccc1C2=O.[Na+] | – | inhibition in vivo at 12.5 mg/kg (Cavia porcellus [4]): 76%; Activity (Cavia porcellus [9]): Toxic
63 | CC(C)Oc1ccc2ccc3ccc(C(=O)O)cc3c(=O)c2c1 | 62.5 | –
64 | O=C(O)c1ccc2c(c1)CCc1ccccc1C2=O [listing 3 of 3 here] | – | Activity (Cavia porcellus [16]): inactive
65 | Cc1cc(C)c2c(c1)C(=O)c1cc(C(=O)O)ccc1CC2 | 37.5 | –
66 | O=C(O)c1ccc2c(c1)C(=O)c1ccc(Cl)cc1CC2 | 25 | –
